# This is a sample that favours compounds with a hit; in the whole collection about 1.1% have one here.
# PMI act: increases human mannose-6-phosphate isomerase activity; purified human PMI, coupled resazurin fluorescence, 20 min; stronger effect = higher value; 1 = vehicle control, 0 substrate-free wells; activation factor at 20 µM; 0.005% of 190,000 active;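 active means activation factor of 2 or more at 20 µM, relative to plate controls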
# Target sequence (P34949 whole entry, looked up): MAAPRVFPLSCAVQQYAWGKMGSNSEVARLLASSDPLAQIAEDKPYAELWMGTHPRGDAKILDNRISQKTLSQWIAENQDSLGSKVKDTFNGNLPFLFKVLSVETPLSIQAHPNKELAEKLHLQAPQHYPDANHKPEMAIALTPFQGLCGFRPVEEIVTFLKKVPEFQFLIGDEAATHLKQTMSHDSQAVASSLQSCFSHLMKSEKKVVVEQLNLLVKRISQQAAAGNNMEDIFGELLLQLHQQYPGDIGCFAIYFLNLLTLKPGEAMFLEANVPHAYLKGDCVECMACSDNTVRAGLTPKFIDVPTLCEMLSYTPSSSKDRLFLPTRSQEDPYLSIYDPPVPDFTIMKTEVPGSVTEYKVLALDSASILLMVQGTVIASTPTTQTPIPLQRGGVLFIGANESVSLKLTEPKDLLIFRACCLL
# Diaph inh CS: counter-screen for diaphorase-based assays: diaphorase inhibitors and chemical oxidizers; 0.69% of 190,000 active; diaphorase resazurin-to-resorufin fluorescence, NADH, 16 min; bacterial (C. kluyveri) enzyme, not human; inhibition, % at 20 µM;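 active means primary screen inhibition at 20 µM above a set limit, cut at about 50% in these data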;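 further: plate controls were DMSO with full reaction for no effect and wells lacking NADH for full effect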
#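 material = Clostridium kluyveri diaphorase enzyme | amount = 0.14 U/mL diaphorase, enzyme working solution | schedule = incubation 16 min, room temperature | detection = fluorescence of resorufin formed from resazurin, Ex 544/Em 590 nm | benchmarks = positive control minus NADH, DMSO neutral control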
# TbHK1 inh: T. brucei hexokinase 1 inhibition; recombinant TbHK1, G6PDH-coupled NADH A340; inhibition, % at 10 µM; 0.11% of 220,000 active;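 active means inhibition of 50% or more in the single-dose primary screen; inactive means inhibition below 50%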
# PMI act satM6P: activators of human phosphomannose isomerase at near-saturating mannose 6-phosphate; coupled PMI enzyme assay, resazurin fluorescence, 20 min; stronger effect = higher value; 1 = untreated enzyme, 0 = substrate-free blank; 0.34% of 190,000 active; P34949; activation factor at 20 µM;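 active means activation factor of 2 or more at 20 µM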
#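 Material: human phosphomannose isomerase with PGI, G6PDH, diaphorase coupling enzymes. Quantity: 15 ng/mL PMI. Medium: HEPES pH 7.4 buffer with MgCl2 and Tween-20. Reagent: Near-saturating mannose-6-phosphate, 1.0 mM. Compound: 20 µM single dose. Times: enzyme reaction with compound 20 min at room temperature. Detection: resorufin fluorescence at Ex 544/Em 590 nm.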
# G6PDH counter: inhibits Leuconostoc G6PDH, flagging false hits in G6PDH-based assays | inhibition, % at 5 µM | AID 1020 | 0.12% of 200,000 active | Purified L. mesenteroides G6PDH, diaphorase/resazurin coupled fluorescence, 45 min; in the data active means inhibition above about 50%
# Diaphorase act: activates diaphorase or chemically reduces, flagging diaphorase assay artifacts. AID 1229. activation factor at 20 µM. Diaphorase/resazurin coupled assay, resorufin fluorescence, 16 min; stronger effect = higher value; 1 = vehicle wells, 0 = NADH-free wells. 0.005% of 190,000 active;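 active means diaphorase activity raised at least twofold by the compound at 20 µM; inactive means activation factor below 2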
#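 test system = bacterial diaphorase enzyme (C. kluyveri) | quantity = enzyme 0.07 U/mL final | reagent = NADH substrate 0.114 mM plus resazurin dye 0.1 mM, final | incubation = 16 min enzyme reaction, ambient temperature | buffer or medium = HEPES pH 7.4 buffer with MgCl2 and Tween 20 | signal = fluorescence of resorufin, 544 nm excitation, 590 nm emission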
# * = called active by the depositor; · = no result shown.
SMILES,PMI act,Diaph inh CS,TbHK1 inh,PMI act satM6P,G6PDH counter,Diaphorase act
Cc1ccc(N/N=C/c2c(O)n(-c3ccccc3)c(=O)[nH]c2=O)cc1,1.6,18,-9,2.5*,6,0.8
CCC1(C)OC(c2ccccc2)=C/C(=C/C=C2C(=O)NC(=O)NC2=O)O1 (stereo unspecified),1.1,-2,-1,1,-6,1
CCCCn1c(NC(=O)c2ccco2)c(C(=O)OCC)c2nc3ccccc3nc21,0.4,66*,-14,0.4,47,0.3
CC1CCN(CC(=O)c2ccccc2Cl)CC1,1.5,8,-4,2*,-8,0.9
O=C(O)CCn1cc(C=C2C(=O)NC(=S)NC2=O)c(-c2ccccc2)n1,0.4,23,-3,1.1,13,0.8
C=CCN1C(=O)/C(=C/c2cccs2)C(=O)NC1=S,1.5,2,3,1.9,11,1
Cc1ccc(-n2c(O)c(/C=C/C=Nc3ccccc3)c(=O)[nH]c2=O)cc1,1.1,24,-30,0.9,1,0.8
COc1ccc2c(c1)CC1(CN2C)C(=O)NC(=O)N(CCc2ccccc2)C1=O (stereo unspecified),1,37,2,0.7,7,0.6
CCn1nc(/C=C/c2ccccc2)nc2c(=O)n(C)c(=O)nc1-2,0.6,-50,18,0.5,61*,1.5
CC(C)CCP(=O)(O)c1ccccc1,1,3,-2,1.1,13,1
Cc1ccc(/C=C2\C(=O)NC(=S)N(c3ccccc3F)C2=O)s1,1.2,14,-1,1.6,-1,0.9
O=c1cccc2n1CC1CC2CN(C(c2ccccc2)c2sc3ncnn3c2O)C1 (stereo unspecified),1,4,-3,1,-6,1
CCOC(=O)c1cc(CC)sc1/N=C/C1C(=O)NC(=S)NC1=O,1.8,13,6,2.3*,6,0.9
O=C1NC(=S)N(Cc2ccco2)C(=O)/C1=C\c1cccs1,1.3,90*,81*,1.2,17,0.1
COc1ccc(CCNC(=O)c2c(N)n(CCN3CCOCC3)c3nc4ccccc4nc23)cc1OC,1,51*,-26,1,2,0.5
CCc1cccc(C)c1NC(=S)N1CC2CC(C1)c1cccc(=O)n1C2 (stereo unspecified),1,18,-7,1,-5,0.8
CCCCCn1c(N)c(C(=O)NCCN2CCOCC2)c2nc3ccccc3nc21,0.7,9,-11,0.5,2,0.9
CCn1nc(-c2cccs2)nc2c(=O)n(C)c(=O)nc1-2,0.9,-84,·,0.9,58*,1.8
CCOc1cccc(OCC)c2c(C)[n+](CC3CCCO3)c(C)c1-2 (stereo unspecified),1.6,31,-18,2*,12,0.7
Cc1ccc(/C=C2\C(=O)NC(=S)N(c3ccc(F)cc3)C2=O)s1,1.6,3,40,2.1*,3,1
CCOC(=O)c1cc(CC)sc1/N=C/c1c(O)[nH]c(=S)[nH]c1=O,1.4,1,0,1.8,-8,1
O=C(O)CCn1cc(C=C2C(=O)NC(=S)NC2=O)c(-c2cc3ccccc3oc2=O)n1,1.3,9,-7,2.3*,7,0.9
O=C1CN=C(c2ccc[nH]2)c2cc(Cl)ccc2N1,·,·,-18,·,·,·
CCC(C)N1C(=O)NC(=O)C2(Cc3c(ccc4ccccc34)N(C)C2)C1=O (stereo unspecified),1.1,74*,5,0.3,41,0.3
Cc1c(NC(NC(=O)CF)C(Cl)(Cl)Cl)c(=O)n(-c2ccccc2)n1C (stereo unspecified),1.1,27,3,1.1,-2,0.7
O=C1NC(=O)N(c2ccccc2)C(=O)/C1=C/c1coc2ccc(O)cc2c1=O,·,·,-34,·,·,·
CCCCn1c(NS(=O)(=O)c2ccc(C)cc2)c(C(=O)OCC)c2nc3ccccc3nc21,0.8,32,-5,0.5,-15,0.7
CC1CCN(CC(=O)c2ccc3c(c2)OCCO3)CC1,1.2,14,-8,1.1,-2,0.9
